Assay outcomes (PubChem)
An excerpt weighted towards active compounds, which were near 9.6% of everything screened.
Ba/F3 V617F tox – reduce viability of Ba/F3 cells dependent on JAK2V617F; hit rate 1.1% among 220,000; inhibition, % at 5.6 µM; Ba/F3 EpoR-JAK2V617F viability, ATP luminescence;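 active = inhibition above the campaign mean plus 3 SD over all tested compounds, cut at about 24% in these data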;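 also: cytokine-independent growth of Ba/F3 cells driven by EpoR plus mutant JAK2; 0% = DMSO-treated cells and 100% = JAK inhibitor I control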
BaF3 tox – counter-screen for JAK2V617F inhibitors: parental Ba/F3 viability inhibitors; CellTiter-Glo ATP luminescence; inhibition, % at 5.6 µM; hit rate 1.1% among 220,000;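 active = inhibition above a per-campaign cutoff, the mean inhibition of all tested compounds plus 3 SD, cut at about 27% in these data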;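 also: 0% = DMSO wells and 100% = JAK Inhibitor I control wells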
MT stabilizer – stabilizes microtubules in HeLa cells; HeLa tubulin immunostaining HCS, 24 h; share of cells brighter than vehicle mean+2SD; % tubulin-high responders, % at 10 µM; hit rate 0.83% among 200,000;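 active = plate Z-score above 3 for both tubulin-high and condensed-nucleus cell shares, with cell loss under 80%, at 10 µM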;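 also: anti alpha tubulin signal scored within the nucleus-defined area of each cell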
b-catenin transl – alters nuclear translocation of beta-catenin in HeLa cells; immunofluorescence imaging; nuclear translocation activity, % at 5 µM; hit rate 0.3% among 190,000; AID 1665;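 active = nuclear translocation activity above 50% at 5 µM, with a well cell count of 50 or more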;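 also: per-cell ratio of nuclear to cytoplasmic median beta-catenin stain intensity; plate controls were DMSO negative control for no effect and GSK-3 inhibitor IX positive control for full effect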
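assay system = human HeLa cells, endogenous beta-catenin | times = compound treatment 24 h, 37°C, 5% CO2 | detection = Anti-beta-catenin immunofluorescence on PFA-fixed, Triton-permeabilized cells, DAPI nuclei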
L major viab – Leishmania major promastigote growth inhibition; Leishmania major promastigotes, resazurin fluorescence viability; inhibition, % at 10 µM; hit rate 9% among 200,000; AID 1063; in the data active = inhibition above about 50%;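 also: promastigotes grown with compound for 44 hours at 28 °C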
APP 5UTR inh – APP translation inhibition; SH-SY5Y APP 5'UTR-luciferase reporter, luminescence; inhibition, % at 2 µM; hit rate 0.82% among 190,000; AID 1285;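 active = inhibition above a set limit, derived from the sample mean plus 3 SD, cut at about 45% in these data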
* = called active by the depositor; . = not tested or not shown.

SMILES	Ba/F3 V617F tox	BaF3 tox	MT stabilizer	b-catenin transl	L major viab	APP 5UTR inh
Cc1ccc(OCC(=O)N(c2ccccn2)C2CCCCC2)c(C)c1	3	5	1	-2	87*	-3
CCCCCCCNC1=CC(=O)CC(c2ccco2)C1 (centres undefined)	29*	38*	1	.	33	-19
COc1c(F)c(F)c(C(=O)Nc2ccc(NC(=O)Cc3ccccc3)cc2)c(F)c1F	-3	-1	9	1	-5	26
CC(NC(=O)c1ccccc1)C(=O)OCC(=O)N1c2ccccc2Sc2ccccc21 (centres undefined)	-4	2	2	0	35	3
COC(=O)c1ccc(NC(=O)c2cc(-c3ccccn3)nc3ccccc23)cc1	0	3	3	0	-4	8
CC(=O)Nc1ccc(NC(=O)CN(c2ccc(F)cc2)S(=O)(=O)c2ccc3c(c2)OCCO3)cc1	3	9	2	.	21	8
Cc1cccc(C)c1OCCCCCNCCO	3	9	1	-3	89*	29
CCCCCCN(C(=O)CCCCCN1C(=O)NC(c2ccc(-c3ccccc3)cc2)C(C(=O)OCc2ccccc2)=C1C)C(C(=O)NCCCC)c1ccc(O)c(C(=O)OC)c1 (centres undefined)	.	.	.	1	.	.
N#Cc1ccc(C(=O)N/N=C/c2cn(CC(=O)O)c3ccccc23)c(F)c1	-4	-2	3	-1	58*	-3
CC(C)C(=O)NC(=S)/C=C1/N(C)c2ccccc2C1(C)C	30*	57*	2	-4	12	-2
N=c1n(Cc2ccccc2)c2ccccc2n1CC(O)c1ccco1 (centres undefined)	7	8	4	2	89*	-29
Nc1ccc(C(=O)N/N=C\c2cc(N=Nc3cccc4ccccc34)ccc2O)cc1	1	3	2	3	99*	6
COc1ccc(CNC(=S)Nc2ccc3nc(N4CCN(C)CC4)cc(C)c3c2)cc1	6	4	6	0	19	-26
COC(=O)c1sccc1NC(=S)Nc1cc(C)ccc1OC	0	1	3	1	0	-2
Nc1nc2ccccc2n1/N=C/c1ccc([N+](=O)[O-])s1	2	4	3	0	100*	24
CC(C)Oc1ccc(C(=O)NC(=S)N2CCOCC2)cc1	3	3	2	0	-7	-26
COCCCNCCOc1ccccc1-c1ccccc1	4	5	2	-3	47	-9
COc1cc2[nH]c(=O)n(CCC(=O)NCCCN3CCN(c4ccccc4F)CC3)c(=O)c2cc1OC	0	8	3	-1	-1	-15
Cc1ccccc1C1NC(=S)NC2=C1C(=O)CCC2 (centres undefined)	-3	4	3	-4	-5	-5
CSc1cccc(NC(=O)C2(S(=O)(=O)c3ccc(C)cc3)CC2)c1	5	6	2	0	38	-1
Fc1cc(F)cc(NC(=S)N2CCN(c3ncccn3)CC2)c1	36*	27*	5	0	-5	5
O=C(c1ccc2c(c1)OCO2)N1CCCC(c2ccccc2)C1 (centres undefined)	9	33*	3	-1	-2	-8
CN(C)c1ccc(CNCCC2CCOC(C)(C)C2)cc1 (centres undefined)	-1	2	4	-4	94*	10
Cc1cc2cc(CN(CCN(C)C)C(=S)NCc3ccco3)c(=O)[nH]c2cc1C	-2	5	2	1	13	-10
O=c1[nH]c(=S)[nH]cc1Oc1ccc(Cl)cc1Cl	-2	-3	.	-1	.	.
SMILES	Ba/F3 V617F tox	BaF3 tox	MT stabilizer	b-catenin transl	L major viab	APP 5UTR inh
O=C(Nc1nc2n(n1)C(c1ccc(F)cc1)CC(c1ccccc1)N2)c1ccco1 (centres undefined)	5	-3	.	-2	.	.
CC(C)(C)c1ccc(OCCNC(=S)Nc2ccccc2)cc1	0	4	3	0	15	-5
C/C(=N\NC(=O)Cn1c(-c2ccccn2)nc2ccccc21)c1ccccc1	-1	2	6	0	68*	-2
O=C(Nc1cccc(Cl)c1)c1cccc(Oc2ccc([N+](=O)[O-])cc2Cl)c1	2	7	8	8	98*	-7
Cc1ccc(S(=O)(=O)Nc2ccc(C(OC(=O)c3ccccc3[N+](=O)[O-])(C(F)(F)F)C(F)(F)F)cc2)cc1	1	7	2	.	100*	8
CC(C)OCCCNC(=O)CN1C(=O)/C(=C/c2ccccc2)Sc2ccccc21	2	5	5	0	59*	0
O=C(NC1CC1)C1=NOC(CNc2ncc(C(F)(F)F)cc2Cl)C1 (centres undefined)	-2	1	1	.	-3	-15
Cc1c(Br)c([N+](=O)[O-])nn1CC(=O)Nc1ccc(Cc2ccncc2)cc1	-1	1	3	2	36	-3
Cc1ccc(CC2C(=O)N(c3nc(C)cc(C)n3)C(=O)C2C)cc1 (centres undefined)	4	2	7	-2	-6	2
NC(=O)CCN1CCN(CCOC2Cc3cc(Cl)ccc3Sc3ccccc32)CC1 (centres undefined)	1	8	4	-2	91*	-14
O=C(COC(=O)CCSc1ccc(Cl)cc1)NCc1ccccc1	3	8	2	.	60*	-8
CCn1c(COc2cc(C)ccc2C(C)C)nnc1SCC(=O)Nc1nccs1	-1	1	1	-5	6	8
COc1ccc(NC(=S)NC2CCN(Cc3ccccc3)CC2)cc1OC	9	6	2	-5	22	-7
C[n+]1c2n(c3ccccc31)N=C(c1ccc(Br)cc1)CS2	66*	71*	4	-1	97*	-16
COC(=O)c1ccc(C(C(=O)NC2CCCCC2)N(Cc2ccccc2)C(=O)Cc2cccs2)cc1 (centres undefined)	-6	-2	3	.	99*	6
Cc1ccccc1NC(=O)Cn1nnc(S(=O)(=O)c2ccc(C(C)(C)C)cc2)c1N	-4	3	5	-2	-8	-13
CN(c1ccccc1)c1nc(N2CCCC2)nc(-n2ccnc2)n1	4	7	3	-4	95*	20
CCN(c1cccc(C)c1)C(C(=O)Nc1ccc(OC)cc1)c1cc2c(cc1[N+](=O)[O-])OCO2 (centres undefined)	-5	3	2	5	79*	-17
COc1ccc(Br)cc1/C=C\C(=O)NCc1cccnc1	1	5	2	-2	1	-16
Cc1[nH]c2ccccc2c1SCCNC(=O)c1ccc(S(=O)(=O)N2CCCC2)cc1	-3	8	2	6	99*	4
COc1ccc(NC(=S)N2CCOCC2)c(OC)c1	3	13	3	.	49	-14
COc1ccc(/C=C/C(=O)c2ccc(NC(=O)c3cccs3)cc2)cc1OC	3	10	7	-2	98*	-44
CCOc1ccccc1NC(=O)/C=C/c1ccccc1[N+](=O)[O-]	6	5	2	0	78*	10
CCn1cc([N+](=O)[O-])c(C(=O)N2N=C(c3ccc4ccccc4c3)CC2c2cc(Br)ccc2O)n1 (centres undefined)	0	4	5	10	100*	15
COc1ccccc1-n1cnnc1SCc1csc(-c2ccccc2)n1	-3	1	1	-1	17	-9
Cc1ccc(C(=O)NCCNc2ccc([N+](=O)[O-])cc2C(F)(F)F)cc1	1	7	2	2	81*	.
